# Compounds with a hit are over-represented: about 1.5% of the library has one in this group of screens.
# NRP1-CendR mod – modulators of CendR peptide binding to NRP-1, primary screen, biochemical, fluorescence polarization, uHTS. FAM-RPARPAR peptide binding to NRP-1. inhibition, % at 25 µM. 360,000 tested, 0.85% active;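 active = inhibition or corrected inhibition above about 18%, plus a signal ratio from 0.5 to 1.5, limit read from the data, passing the limit was not always enough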
# Target sequence (O14786 whole entry, looked up): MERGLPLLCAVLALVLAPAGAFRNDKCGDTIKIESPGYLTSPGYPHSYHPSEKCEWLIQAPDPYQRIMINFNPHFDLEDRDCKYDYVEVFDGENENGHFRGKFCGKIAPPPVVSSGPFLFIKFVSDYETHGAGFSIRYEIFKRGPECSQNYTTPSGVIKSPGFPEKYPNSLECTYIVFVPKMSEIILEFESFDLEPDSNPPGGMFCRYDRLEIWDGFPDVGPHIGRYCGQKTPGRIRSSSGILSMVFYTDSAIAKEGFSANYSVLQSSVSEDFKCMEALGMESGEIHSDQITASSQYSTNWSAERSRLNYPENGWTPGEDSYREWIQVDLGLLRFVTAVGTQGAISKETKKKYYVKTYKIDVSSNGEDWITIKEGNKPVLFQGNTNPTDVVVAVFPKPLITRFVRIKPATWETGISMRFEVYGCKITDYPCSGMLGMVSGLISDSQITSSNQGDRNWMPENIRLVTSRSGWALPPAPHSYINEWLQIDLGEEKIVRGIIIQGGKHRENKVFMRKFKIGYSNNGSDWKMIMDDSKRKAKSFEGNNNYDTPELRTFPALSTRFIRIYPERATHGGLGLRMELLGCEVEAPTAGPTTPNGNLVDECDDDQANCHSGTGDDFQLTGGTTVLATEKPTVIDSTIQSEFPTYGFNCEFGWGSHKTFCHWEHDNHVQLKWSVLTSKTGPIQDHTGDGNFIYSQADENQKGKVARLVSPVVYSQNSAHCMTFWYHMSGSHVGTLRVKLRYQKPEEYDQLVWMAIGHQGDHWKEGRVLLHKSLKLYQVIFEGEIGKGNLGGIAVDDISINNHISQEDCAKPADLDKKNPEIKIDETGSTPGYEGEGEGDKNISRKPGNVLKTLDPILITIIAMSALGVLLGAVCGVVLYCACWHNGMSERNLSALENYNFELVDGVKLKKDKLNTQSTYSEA
# MT1-MMP act inh – blockers of MT1-MMP proenzyme processing, primary screen, HT1080 RFP-PRO-GFP cells, GFP/RFP fluorescence; Matrix metalloproteinase-14 (Homo sapiens), P50281; GFP/RFP ratio fluorescence, overnight; percent of plate control window, DMSO zero; GFP/RFP ratio change, % at 20 µM; 360,000 tested, 0.061% active; AID 651647, 2012;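 active = GFP/RFP ratio change of at least 30% with cell ATP level not reduced by more than half and red fluorescence within 50% of control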
#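 Assay system: HT1080 RFP-PRO-GFP cells | Dosing: 20 µM single dose, 1% DMSO | Incubation: Cells overnight before dosing, compound overnight, 37 °C, 5% CO2 | Evaluation: GFP/RFP fluorescence ratio | Control set: DMSO-only wells and HT1080 RFP-L50D-GFP cell wells as references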
# DAGLB inh – DAGLB lipase inhibitors, primary screen, biochemical, fluorescence, HTS; Diacylglycerol lipase-beta (Homo sapiens), Q8NCG7; HEK293T DAGLB membrane lysate, EnzChek fluorogenic substrate; inhibition, % at 5.17 µM; 340,000 tested, 0.059% active; AID 504411, 2011; in the data active = inhibition above about 34%;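 note: 0% = enzyme with vehicle and 100% = wells lacking enzyme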
# UCH37 DUB inh – inhibitors of human UCH37 deubiquitinase, primary screen, biochemical, Ub-AMC cleavage, fluorescence; AID 588478, 2011; inhibition, % (no concentration beside the values); purified proteasome/UCH37; Ubiquitin carboxyl-terminal hydrolase isozyme L5 (Homo sapiens), Q9Y5K5; 330,000 tested, 0.33% active;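 active = mean inhibition over replicate wells above about 20%, limit read from the data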;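 note: 0% = compound-free wells with enzyme and 100% = wells lacking proteasome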
#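 system = Proteasome-associated human UCH37 deubiquitinase | amount = 0.15 nM proteasome as dispensed | medium = pH 7.4 Tris-HCl (50 mM) with ovalbumin, ATP-MgCl2, DTT | incubation = 30 min preincubation with enzyme, 25 min cleavage at room temperature | detection = AMC fluorescence 355/460 nm | read-out basis = percent inhibition | controls = no-proteasome and no-compound wells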
# Fh CTSL1 inh – Fasciola hepatica cathepsin L1 inhibitors, primary screen, counter-screen for PFM18AAP inhibitor project, biochemical, QFRET, fluorogenic peptide substrate. recombinant F. hepatica cathepsin L1, Z-Leu-Arg-MCA fluorescence. inhibition, % at 5.96 µM. 300,000 tested, 0.49% active. AID 1906, 2009;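 active = inhibition above the mean of all tested compounds plus 3 SD, set per screening campaign, cut at about 17% in these data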;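 note: 0% = plate median of test compound wells and 100% = 1 µM Z-Phe-Ala-diazomethylketone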
# * hit, by the source's call; . = not tested or not shown.
SMILES,NRP1-CendR mod,MT1-MMP act inh,DAGLB inh,UCH37 DUB inh,Fh CTSL1 inh
CCOc1ccc(NC(=O)C2CCC(N3C(=O)C4CC=CCC4C3=O)CC2)cc1 (stereo not drawn),28.9*,-0.5,-0.4,5.3,-7.4
CC(=NNC(N)=S)c1ccc2c(c1)OCCO2,.,.,.,3.2,.
Cc1ccc(C=NNC(=O)C2CCN(Cc3ccc(F)cc3Cl)CC2)o1,.,.,.,1.6,.
Cc1ccc(C=NNC(=O)CSc2ccccn2)o1,.,.,.,2.7,.
CCNC(=O)C1(C)CCCN(Cc2ccccc2-c2ccccc2)C1 (stereo not drawn),22.7*,1.5,.,.,.
CC(C)(C)OC(=O)NCCCC[C@H](NC(=O)c1[nH]cnc1C(=O)Nc1ccccc1)C(=O)OC(C)(C)C,20.8*,0.6,-6.1,3.6,6.7
O=C(CNC(=O)c1ccc(F)cc1)NN=Cc1cccnc1,.,.,.,6.3,.
Cc1c(NC(=S)N/N=C/C=C/c2ccc([N+](=O)[O-])cc2)c(=O)n(-c2ccccc2)n1C,35.5*,-3.9,3.8,.,3.5
CCn1nc2cc(C(=O)NCc3cc(C(F)(F)F)cc(C(F)(F)F)c3)ccc2c1OC,6.1,2.7,-3.3,-20.4,2.9
COc1ccccc1N(C(=O)CNC(=O)c1ccco1)C(C(=O)NC1CCCC1)c1ccco1 (stereo not drawn),17.9*,-1.9,-0.2,-0.6,-5.5
CCSc1nc2ccccc2n1Cc1ccccc1F,17.0,5.3,-5.5,-0.5,6.1
O=C(CNC(=O)C1CCCCC1)OCc1cc(=O)oc2ccc3ccccc3c12,-10.1,-6.8,1.2,-439.3,28.9*
Cc1c(NC(=S)N/N=C/C=C/c2ccccc2)c(=O)n(-c2ccccc2)n1C,9.1,2.5,-1.9,.,1.3
COc1ccc(N2CCN(C(=O)CSc3ncn[nH]3)CC2)cc1,-0.4,1.5,3.5,3.2,-0.5
C[C@@H]1C=C(C(=O)N2CCN(Cc3ccc4c(c3)OCO4)CC2)O[C@H](OCCCCO)C1,2.1,0.6,0.6,0.9,-2.8
COc1cc(C(=O)c2nccc3cc(OC)c(OC)cc23)c([N+](=O)[O-])cc1OC,0.6,9.7,-3.1,12.7,42.1*
O=C(CCl)NN1C(=O)NC2(CCCCC2)C1=O,8.0,2.1,1.4,2.0,4.0
O=c1c(C=NNS(=O)(=O)c2ccccc2)coc2ccc(Cl)cc12,.,.,.,2.7,.
COc1cc(C2Nc3cccc4cccc(c34)N2)ccc1OC(C)=O,12.9,31.2*,3.2,6.3,-0.9
Cn1c(SCC(=O)C(C)(C)C)nnc1-c1ccc(F)cc1,-1.5,-0.6,0.5,3.9,-3.7
O=C(NN=Cc1cccc(C(F)(F)F)c1)c1ccccc1O,.,.,.,-0.2,.
COc1ccc(N2C(=O)C3[C@@H](C2=O)C2(Cl)C(Cl)=C(Cl)C3(Cl)C2(OC)OC)cc1 (stereo partly drawn),26.8*,-0.4,-2.1,0.7,1.2
O=C(c1ccco1)N1CCN(C(c2ccccc2Cl)c2nnnn2CC2CCCO2)CC1 (stereo not drawn),-0.2,-6.2,0.9,0.2,19.4*
O=C(NN=C/C=C/c1ccccc1)c1cccs1,.,.,.,12.9,.
CCOc1cc(NC(=S)NCCCN2CCOCC2)c(OCC)cc1NC(=O)c1cccs1,23.5*,-1.1,0.0,-11.8,1.6
SMILES,NRP1-CendR mod,MT1-MMP act inh,DAGLB inh,UCH37 DUB inh,Fh CTSL1 inh
CC(=NOC(=O)Nc1ccc(Cl)cc1)c1ccc(F)c(F)c1,.,.,.,4.7,.
O=C(/C=C/c1ccccc1)N1CCC(c2ccccc2)C1 (stereo not drawn),10.3,-1.0,-3.3,1.7,-1.1
COc1ccc(NC(=O)CN2CCN(c3c(C)cc(C)cc3C)CC2)cc1,37.4*,0.2,-9.8,0.2,-6.1
CC(C)c1ccc(NC(=O)CN2C(=O)NC3(CCCC3)C2=O)cc1,24.2*,5.3,0.1,4.7,5.5
C=CCOC(=O)C1=C[C@@H](c2ccc(Br)cc2)C[C@@H](OCCCCO)O1,-4.7,-2.1,-1.3,3.7,4.6
O=C(C[n+]1ccccc1)NN=Cc1ccccc1F,.,.,.,4.2,.
CC(CCc1ccc2c(c1)OCO2)=NN=C(N)SC1CC(=O)N(c2ccc(Cl)cc2)C1=O (stereo not drawn),.,.,.,1.7,.
C=CCn1c(-c2ccc(Cl)cc2)cnc1SC(C)C(=O)NC(N)=O (stereo not drawn),0.3,-5.7,-0.4,4.5,-3.2
O=c1c2c(-c3cccs3)csc2ncn1N=Cc1ccccn1,.,.,.,3.8,.
C/C(=C\C=C\c1ccccc1)C(=O)c1c(C)cc(C)[nH]c1=O,-0.2,0.4,0.9,1.3,22.2*
COc1ccc(C(=O)/C=C/c2ccc(OC)cc2OC)c(O)c1,0.8,5.4,-11.0,2.4,-2.7
COc1ccc(-c2csc(N(CCCN(C)C)C(=O)c3ccc(Br)cc3)n2)cc1,22.4*,-1.1,1.0,3.2,1.9
Nc1cc2nsnc2cc1Br,39.7*,-8.6,-20.9,.,113.6*
CCOC(=O)C(=NNc1ccc(Br)cc1)N1CCN(c2ccccc2OC)CC1,.,.,.,5.1,.
CCOc1ccccc1CNC(=O)Cn1c(=O)oc2ccccc21,-3.7,-2.9,-2.2,2.2,20.5*
CSC(=S)NN=C(C)c1cccc(C)n1,26.7*,7.9,-1.8,.,.
CCn1c(=O)c(C(=O)NCCNCCO)c(O)c2ccccc21,36.6*,3.0,1.8,2.3,3.2
COc1ccc(NC(=O)c2cccnc2NCCc2ccccc2)cc1,-3.4,-5.6,-2.3,-6.5,44.5*
COc1ccc(-c2nn(-c3ccccc3)cc2C=NO)cc1,.,.,.,-0.9,.

# Assay outcomes as filed in PubChem BioAssay.
